Activity calls are given as the source filed them. The rule behind the calls is not given here.
What was measured:
[1] = molecular target: Neuronal acetylcholine receptor; alpha3/beta4 (Rattus norvegicus, UniProt P04757+P12392); test: Displacement of [3H]epibatidine from recombinant rat alpha-3-beta-4 nAChr in HEK293 cell line; format: cell-based
[2] = Displacement of [3H]methyllycaconitine from chimeric alpha-7nAChR Y195F mutant/5HT3A receptor in tsA201 cells; format: cell-based, Homo sapiens
In short: (§1)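 tsA-201 cells transiently transfected with 4 µg WT or mutant α7/5-HT3A chimera and assayed 2 days later. Membranes washed twice at 50000g in 50 mM Tris-HCl pH 7.2. Incubated with 0.5 nM [3H]MLA and compound for 2.5 h at room temperature with shaking; nonspecific binding with 5 mM (S)-nicotine. PEI-soaked GF/C filtration, scintillation counting. Ki derived; duplicate, 3–7 experiments.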

[3] = Displacement of [3H]methyllycaconitine from chimeric alpha-7nAChR S150A mutant/5HT3A receptor in tsA201 cells; format: cell-based, Homo sapiens; in short: as §1
tsA201 = test: Displacement of [3H]methyllycaconitine from chimeric alpha-7nAChR Y188A mutant/5-HT3A receptor in tsA201 cells; format: cell-based; details: Homo sapiens; in short: as §1
[4] = Displacement of [3H]methyllycaconitine from chimeric alpha-7nAChR D197A mutant/5HT3A receptor in tsA201 cells; format: cell-based, Homo sapiens; in short: as §1
[5] = molecular target: T1, 5-hydroxytryptamine receptor 3A (Homo sapiens, UniProt P46098); test: Antagonist activity at human 5HT3A receptor expressed in HEK293 cells by FMP assay; format: functional, cell-based
T1 sequence (P46098 whole entry): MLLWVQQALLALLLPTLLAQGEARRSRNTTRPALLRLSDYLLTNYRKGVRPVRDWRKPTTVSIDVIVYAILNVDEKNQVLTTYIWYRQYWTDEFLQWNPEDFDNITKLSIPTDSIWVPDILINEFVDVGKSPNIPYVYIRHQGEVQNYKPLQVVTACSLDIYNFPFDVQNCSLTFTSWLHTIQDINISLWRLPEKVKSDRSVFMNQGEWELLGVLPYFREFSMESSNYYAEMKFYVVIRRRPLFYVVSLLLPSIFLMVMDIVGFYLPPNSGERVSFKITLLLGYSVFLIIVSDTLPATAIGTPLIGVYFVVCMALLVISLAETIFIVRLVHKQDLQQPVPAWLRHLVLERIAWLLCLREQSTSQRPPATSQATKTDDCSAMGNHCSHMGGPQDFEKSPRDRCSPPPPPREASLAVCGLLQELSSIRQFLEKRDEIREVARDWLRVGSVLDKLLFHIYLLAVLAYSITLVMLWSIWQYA

[6] = molecular target: Neuronal acetylcholine receptor subunit alpha-7 (Homo sapiens, UniProt P36544); test: Displacement of [3H]methyllycaconitine from alpha7 nAChR in tsA201 cells co-expressed with Ric3; format: cell-based
[7] = Displacement of [3H]methyllycaconitine from chimeric alpha7nAChR Y195A mutant/5HT3A receptor in tsA201 cells; format: cell-based, Homo sapiens; in short: as §1
[8] = Antagonist activity at human alpha-7 nAChR Y188A mutant coexpressed with human Ric3 in tsA201 cells by FMP assay; format: functional, cell-based
[9] = Displacement of [3H]methyllycaconitine from chimeric alpha-7nAChR W55A mutant /5HT3A receptor in tsA201 cells; format: cell-based, Homo sapiens; in short: as §1

Chain of Neuronal acetylcholine receptor subunit alpha-7 (P36544 whole entry): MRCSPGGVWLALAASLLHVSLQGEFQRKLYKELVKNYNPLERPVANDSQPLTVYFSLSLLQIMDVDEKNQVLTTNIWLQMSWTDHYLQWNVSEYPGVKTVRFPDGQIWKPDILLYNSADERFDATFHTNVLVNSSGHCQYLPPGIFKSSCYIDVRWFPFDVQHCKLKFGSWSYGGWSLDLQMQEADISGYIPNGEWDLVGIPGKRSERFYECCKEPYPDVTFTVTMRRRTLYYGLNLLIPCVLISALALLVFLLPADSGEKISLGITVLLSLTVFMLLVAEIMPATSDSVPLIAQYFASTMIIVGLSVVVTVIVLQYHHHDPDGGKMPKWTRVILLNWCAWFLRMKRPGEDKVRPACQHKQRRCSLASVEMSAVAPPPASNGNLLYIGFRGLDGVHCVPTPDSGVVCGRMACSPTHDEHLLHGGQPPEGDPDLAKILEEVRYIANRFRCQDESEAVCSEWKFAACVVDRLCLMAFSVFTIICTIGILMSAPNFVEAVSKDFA
Chain of Neuronal acetylcholine receptor; alpha3/beta4 (P04757 whole entry): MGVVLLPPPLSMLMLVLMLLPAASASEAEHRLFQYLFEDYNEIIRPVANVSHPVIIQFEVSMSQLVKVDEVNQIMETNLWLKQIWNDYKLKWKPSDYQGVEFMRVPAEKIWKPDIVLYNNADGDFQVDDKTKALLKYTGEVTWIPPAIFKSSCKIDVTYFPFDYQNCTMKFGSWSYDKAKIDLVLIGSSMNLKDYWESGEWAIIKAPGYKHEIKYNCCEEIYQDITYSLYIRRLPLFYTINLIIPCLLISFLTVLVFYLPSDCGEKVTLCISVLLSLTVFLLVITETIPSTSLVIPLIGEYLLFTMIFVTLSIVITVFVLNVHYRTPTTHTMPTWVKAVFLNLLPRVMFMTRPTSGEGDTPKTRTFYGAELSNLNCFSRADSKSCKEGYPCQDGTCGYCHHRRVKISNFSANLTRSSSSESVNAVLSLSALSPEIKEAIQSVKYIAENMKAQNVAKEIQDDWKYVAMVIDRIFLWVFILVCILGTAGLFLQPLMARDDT
Chain of Neuronal acetylcholine receptor; alpha3/beta4 (P12392 whole entry): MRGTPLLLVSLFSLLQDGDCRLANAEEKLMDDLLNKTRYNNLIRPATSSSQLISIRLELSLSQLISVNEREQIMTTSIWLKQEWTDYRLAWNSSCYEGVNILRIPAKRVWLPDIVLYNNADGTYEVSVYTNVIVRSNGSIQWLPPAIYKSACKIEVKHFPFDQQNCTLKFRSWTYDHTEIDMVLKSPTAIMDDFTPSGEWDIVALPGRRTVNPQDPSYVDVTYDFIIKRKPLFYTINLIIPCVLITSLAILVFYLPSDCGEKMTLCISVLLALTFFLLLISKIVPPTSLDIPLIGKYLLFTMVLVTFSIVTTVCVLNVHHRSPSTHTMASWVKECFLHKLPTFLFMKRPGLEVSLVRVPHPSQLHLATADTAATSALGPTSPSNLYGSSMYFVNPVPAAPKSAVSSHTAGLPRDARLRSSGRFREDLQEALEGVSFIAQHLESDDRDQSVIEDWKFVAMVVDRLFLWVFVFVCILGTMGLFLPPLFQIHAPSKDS

Compound `O=[N+]([O-])c1ccc(C[N+]23CC[C@@H]4[C@@H]5[C@@H]6[C@@H](OCC=C(C2)[C@@H]6C[C@@H]43)N2c3ccccc3[C@@]34CC[N+]6(Cc7ccc([N+](=O)[O-])cc7)CC7=CCO[C@H]([C@@H]([C@H]23)[C@H]7C[C@@H]46)N5c2ccccc2)cc1.[Br-].[Br-]` (some centres undefined) has a Ki [1] greater than 100 µM, a pKi ([1]; hek293) of less than 4 and a Ki [2] of 50 nM. It also gave a pKi [2] of 7.3, a Ki [3] of 35 nM and a pKi [3] of 7.45. For the same compound, the Activity (tsA201) was “inactive”, the Ki [4] was 31 nM and the pKi [4] was 7.51. For the same compound, the pIC50 ([5]; hek293) was less than 4, the IC50 ([5]; read-out: IC50) was greater than 100 µM and the Ki ([6]; read-out: Ki) was 29 nM. For the same compound, the Ki ([6]; read-out: pKi (converted)) was 31.6 nM, the Ki [7] was 740 nM and the pKi [7] was 6.13. The IC50 ([8]; read-out: IC50) was 15 µM, the IC50 ([8]; read-out: pIC50 (converted)) was 15.5 µM and the Ki [9] was 130 nM. For the same compound, the pKi [9] was 6.89.

From ChEMBL document CHEMBL1148788 (J Med Chem, 2007)
